Experimental data collected from several papers.
Compare with care: the assays were run in different laboratories.
Target: Mitogen-activated protein kinase kinase kinase 14 (MAP3K14, Homo sapiens, UniProt Q99558)

| SMILES | read-out | technique | tested at | remaining binding |
| --- | --- | --- | --- | --- |
| COc1cnc(Nc2cccc(S(N)(=O)=O)c2)nc1N1CCN(c2ccccc2)C(=O)C1 | binding | competition with immobilised ligand | 1 µM | 89% |
| O=C(NCCCN1CCOCC1)c1ccc(Nc2nccc(-c3cc4ccccc4s3)n2)cc1 | binding | competition with immobilised ligand | 1 µM | 87% |
| O=C(NS(=O)(=O)c1ccc(NCC2CCOCC2)c([N+](=O)[O-])c1)c1ccc(N2CCN(Cc3ccc(C(F)(F)F)cc3-c3ccc(Cl)cc3)CC2)cc1Oc1cnc2[nH]ccc2c1 | cell-free assay | competition with immobilised ligand | 1 µM | 65% |
| O=C(c1ccc(Nc2nccc(-c3cc4ccccc4s3)n2)cc1)N1CCC(N2CCCC2)CC1 | binding | competition with immobilised ligand | 1 µM | 59% |
| c1cncc(-c2cccc(Nc3nccc(NC4CCCCC4)n3)c2)c1 | binding | competition with immobilised ligand | 10 µM | 96% |
| O=C(NCC1CCOCC1)c1n[nH]cc1NC(=O)c1c(F)cccc1F | binding | competition with immobilised ligand | 1 µM | 79% |
| O=C(NCc1ncc(C(F)(F)F)cc1Cl)c1ccc2c(c1)C1(CCS(=O)(=O)CC1)[C@@H](C1CC1)N2S(=O)(=O)c1ccc(F)cc1 | cell-free assay | competition with immobilised ligand | 1 µM | 71% |
| CN(C)c1nccc(-c2cnn3ncccc23)n1 | binding | competition with immobilised ligand | 1 µM | 74% |
| c1ccc(N2CCN(Cc3nc4ccccc4[nH]3)CC2)nc1 | binding | competition with immobilised ligand | 1 µM | 94% |
| CN(C)c1ncc(F)c(-c2cnn3ncccc23)n1 | binding | competition with immobilised ligand | 1 µM | 75% |
| Nc1ncc2c(n1)-c1c([nH]c3ccc(C#CC4CC4)cc13)CCCC2 | binding | competition with immobilised ligand | 1 µM | 73% |
| CN(c1ccnc(CNc2nc(Nc3ccc4c(c3)CC(=O)N4)ncc2C(F)(F)F)n1)S(C)(=O)=O | cell-free assay | competition with immobilised ligand | 1 µM | 65% |
| Cc1cnn2ncc(-c3ccnc(N(C)C)n3)c2c1 | binding | – | 1 µM | 80% |
| O=C(NCCCN1CCOCC1)c1ccc(Nc2ncc(Cl)c(-c3ccc(Cl)s3)n2)cc1 | binding | competition with immobilised ligand | 1 µM | 49% |
| CN(c1nccc(-c2cnn3ncccc23)n1)C1CC1 | binding | – | 1 µM | 100% |
| CCCCN(CCCC)C(=O)CN1C[C@@H](c2cc(OC)c3c(c2)OCO3)[C@H](C(=O)O)[C@H]1CC(C)(C)CCC | cell-free assay | competition with immobilised ligand | 1 µM | 100% |
| N[C@H]1CCN(c2nccc(-c3cnn4ncccc34)n2)C1 | binding | competition with immobilised ligand | 1 µM | 100% |
| CNC(=O)[C@@H]1CC[C@@H](n2c(-c3ccc4cnccc4c3)nc3ccc(C(=O)NCc4cccc(C(N)=O)c4)cc32)C1 | binding | competition with immobilised ligand | 1 µM | 100% |
| COc1ccnn2ncc(-c3ccnc(N(C)C)n3)c12 | binding | – | 1 µM | 78% |
| CN(C)C(=O)Cn1cc(-c2nc(C3(c4ccc(-c5cnc(N)nc5)cc4)CC3)no2)cn1 | cell-free assay | competition with immobilised ligand | 1 µM | 83% |
